Source: the array DNA melting data of Ke et al. (doi:10.1101/2024.01.08.574731)

Assays:
[1] = folding enthalpy; higher = less favourable; fluorescence melt of hairpins on a sequencing array, two-state fit; details: sodium 0.088 M
Procedure, shortened: (§1)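 Folding enthalpy and melting temperature come from bootstrapped two-state fits to Cy3 fluorescence of library hairpins carrying annealed Cy3 and quencher oligos on a sequenced MiSeq flow cell. Imaging was done in 50 mM Na-HEPES pH 8.0, 25 mM NaCl, stepping by 2.5 °C up to 60 °C, and signals were normalised to pre-quench Cy3 and to control constructs. Results of four replicates were combined by inverse variance, and fitted temperatures were raised by 9.35 °C to match UV melts.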

[2] = melting temperature; fluorescence melt of hairpins on a sequencing array, two-state fit, raised by 9.35 °C to match UV melts; details: sodium 0.088 M
Procedure, shortened: as §1

Sequence	folding enthalpy [1] [kcal/mol]	Tm [2] [°C]
CGCACGGAAACGTGGGCG ((((((....)))..)))	-12.8	56.3
CGCACGGAAACGTTCGCG ((((((....)))..)))	-22.7	41.1
CGCACGGAAACGTTTGCG ((((((....)))..)))	-29.5	44.1
CGCAGACGGAAACGTGCG (((..(((....))))))	-22.6	49.3
CGCATCCGGAAACGGGCG (((..(((....))))))	-26.7	46.9
CGCATCGGAAACGAGGCG (((.(((....))).)))	-44.1	61.4
CGCATTCGGAAACGAGCG (((..(((....))))))	-25.9	36.9
CGCCCGGAAACGGAAGCG ((((((....)))..)))	-30.8	49.3
CGCCCGGAAACGGGTGCG ((((((....)))..)))	-10.7	57.5
CGCCCGGAAACGGTAGCG ((((((....)))..)))	-30.4	50.9
CGCCCGGAAACGGTCGCG ((((((....)))..)))	-21.2	50.1
CGCCCTCGGAAACGAGCG (((..(((....))))))	-12.2	34.5
CGCCGCGGAAACGCGCG (((.(((....))))))	-16.6	66.6
CGCCGTCGGAAACGAGCG (((..(((....))))))	-28.4	50.3
CGCGCGGAAACGCATGCG ((((((....)))..)))	-32.8	52.9
CGCGCGGAAACGCCAGCG ((((((....)))..)))	-23	53.9
CGCGCGGAAACGCCCGCG ((((((....)))..)))	-29.7	54.7
CGCGCGGAAACGCTCGCG ((((((....)))..)))	-23.4	52.5
CGCGCGGAAACGCTGGCG ((((((....)))..)))	-29.6	53.7
CGCGGAACGATCCGCG ((((((....))))))	-31.8	67.6
CGCGGAACGTCCGCG ((((((...))))))	-39.5	60.5
CGCGGAAGCCTCCGCG ((((((....))))))	-31.3	68.6
CGCGGAAGGTCCGCG ((((((...))))))	-27.1	69.2

Sequence	folding enthalpy [1] [kcal/mol]	Tm [2] [°C]
CGCGGAATTCTCCGCG ((((((....))))))	-32	69.3
CGCGGACAAATCCGCG ((((((....))))))	-40.8	60.9
CGCGGACAGCTCCGCG ((((((....))))))	-30.1	68.2
CGCGGACAGTTCCGCG ((((((....))))))	-40.7	66.6
CGCGGACCACTCCGCG ((((((....))))))	-32.7	64
CGCGGACCATTCCGCG ((((((....))))))	-37.3	65.3
CGCGGACCGATCCGCG ((((((....))))))	-36.5	68.5
CGCGGACGACTCCGCG ((((((....))))))	-40.8	63.5
CGCGGACGCCTCCGCG ((((((....))))))	-32	68.8
CGCGGACTTCTCCGCG ((((((....))))))	-35.6	65.9
CGCGGAGCGATCCGCG ((((((....))))))	-23.5	62.2
CGCGTGCGGAAACGCGCG (((..(((....))))))	-12.4	66.1
CGCTACGGAAACGTGCG (((.(((....))))))	-33.2	53.3
CGCTACGGAAACGTGGCG (((.(((....))).)))	-40.1	59.5
CGCTACGGAAACGTTGCG (((.(((....))).)))	-38.7	56.3
CGCTAGAAATAGCG (((((....)))))	-24.9	51.8
CGCTCGGAAACGAAAGCG ((((((....)))..)))	-27.8	47.2
CGCTCGGAAACGAAGGCG ((((((....)))..)))	-29.6	44.7
CGCTCGGAAACGACCGCG ((((((....)))..)))	-21.6	38.6
CGCTCGGAAACGACGGCG ((((((....)))..)))	-22.7	46.6
CGCTCGGAAACGAGGGCG ((((((....)))..)))	-12.4	51.7
CGCTCGGAAACGATCGCG ((((((....)))..)))	-24.2	40.2
CGCTCTCGGAAACGAGCG (((..(((....))))))	-17.5	46

Sequence	folding enthalpy [1] [kcal/mol]	Tm [2] [°C]
CGCTGCGGAAACGCGCG (((.(((....))))))	-27.1	60.8
CGCTGCGGAAACGCTGCG (((.(((....))).)))	-30.7	69.2
CGCTTGAAAAAGCG (((((....)))))	-23.3	58.2
CGCTTGCGGAAACGCGCG (((..(((....))))))	-10.8	51.3
CGGAAACGGAAACGTCCG (((..(((....))))))	-22.9	41.1
CGGAAGAAATTCCG (((((....)))))	-25.1	46.4
CGGACGGAAACGTCACCG ((((((....)))..)))	-11.6	34.4
CGGACGGAAACGTGCCG ((((((....))).)))	-18.7	48.4
CGGACGGAAACGTGGCCG ((((((....)))..)))	-25.7	44.1
CGGAGGCGGAAACGCCCG (((..(((....))))))	-11.7	54.7
CGGATCGGAAACGACCG (((.(((....))))))	-28.2	49.8
CGGCACGGAAACGTCCG (((.(((....))))))	-21.8	47.9
CGGCATCGGAAACGACCG (((..(((....))))))	-16.6	34.4
CGGCCCCGGAAACGGCCG (((..(((....))))))	-31.9	54.4
CGGCCCGGAAACGGACCG (((.(((....))).)))	-37.7	57.6
CGGCCGGAAACGGAACCG ((((((....)))..)))	-26.2	46
CGGCCGGAAACGGACCG ((((((....))).)))	-25	54.6
CGGCCGGAAACGGCACCG ((((((....)))..)))	-8.06	34.5
CGGCCGGAAACGGCGCCG ((((((....)))..)))	-8.21	39.2
CGGCCGGAAACGGTGCCG ((((((....)))..)))	-35.8	51.9
CGGCGCGGAAACGCCCG (((.(((....))))))	-16.7	56.5
CGGCGTCGGAAACGACCG (((..(((....))))))	-13.8	47.4
CGGCTCGGAAACGATCCG (((.(((....))).)))	-44.5	49.2

Sequence	folding enthalpy [1] [kcal/mol]	Tm [2] [°C]
CGGGACCGGAAACGGCCG (((..(((....))))))	-16.1	48.5
CGGGATCGGAAACGACCG (((..(((....))))))	-22.6	40
CGGGCCCGGAAACGGCCG (((..(((....))))))	-13.3	50.3
CGGGCGGAAACGCAACCG ((((((....)))..)))	-23.9	49.7
CGGGCGGAAACGCACCG ((((((....))).)))	-16.9	60.4
CGGGCGGAAACGCGTCCG ((((((....)))..)))	-23.9	53
CGGGTGAAAACCCG (((((....)))))	-28.9	68.6
CGGTACGGAAACGTCCCG (((.(((....))).)))	-25	46.6
CGGTACGGAAACGTCCG (((.(((....))))))	-20.9	47.7
CGGTACGGAAACGTGCCG (((.(((....))).)))	-37.5	59.8
CGGTCGGAAACGACTCCG ((((((....)))..)))	-13.3	33.9
CGGTCGGAAACGATACCG ((((((....)))..)))	-26.9	41.2
CGGTCTCGGAAACGACCG (((..(((....))))))	-30	46.7
CGGTTCGGAAACGAGCCG (((.(((....))).)))	-50.5	58.6
CGGTTGAAAAACCG (((((....)))))	-29.6	56.2
CGTACCGGAAACGGAACG (((.(((....))).)))	-30.7	50.7
CGTACGAAAGTACG (((((....)))))	-26.7	68.9
CGTACGGAAACGTTAACG ((((((....)))..)))	-16.7	37.3
CGTAGCGGAAACGCACG (((.(((....))))))	-22.2	53.1
CGTATGCGGAAACGCACG (((..(((....))))))	-9.53	40.7
CGTCACGGAAACGTACG (((.(((....))))))	-22.8	40
CGTCAGAAATGACG (((((....)))))	-24.5	51.6
CGTCCCCGGAAACGGACG (((..(((....))))))	-21.1	42.2
